The text below walks through data of ChEMBL document CHEMBL4406880, “Design, synthesis, and bioactivity of dihydropyrimidine derivatives as kinesin spindle protein inhibitors” (Bioorg Med Chem, 2019).

Where only a bound is given, the exact number is not on record here.

The subject of test [1] is SNB-19. Nature of the test: Growth inhibition of human SNB19 cells incubated for 48 hrs by sulforhodamine B assay. The conditions noted are these: SNB-19, 48 h. It counts as functional. The method in brief: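 NCI-60 five-dose SRB assay. Cells were exposed for 48 h to tenfold dilutions of 0.01, 0.1, 1, 10 and 100 µM, in RPMI 1640 with 5% FBS. Plates fixed with TCA at the time of drug addition served as the time-zero reference. GI50 is the concentration giving a 50% reduction in net growth. TGI is total growth inhibition. LC50 is a net 50% loss of the initial cells.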

In test [2] the test system is Hs-578T. In words: Growth inhibition of human Hs 578T cells assessed as cell viability at 0.001 uM incubated for 48 hrs by sulforhodamine B assay relative to control. Type of test: functional. The conditions noted are these: read-out: Activity. On the technique in general: Sulforhodamine B stains cellular protein and so reports cell mass.

Turning to `CC1=C(C(=O)OCc2ccccc2)C(c2ccc3c(c2)OCO3)n2c(nc3ccccc32)N1` (racemic), the results for the GI50 in test [1] (read-out: GI50) and in test [1] (read-out: pGI50 (converted)) were 560 nM and 562 nM, respectively. For the same compound, the CC50 in test [1] (read-out: LC50 (the source's name)) and in test [1] (read-out: pLC50 (the source's name) (converted)) was above 100 µM in each case. Besides, the TGI in test [1] (read-out: TGI) and in test [1] (read-out: pTGI) was above 100 µM each time. For the same compound, in test [2], the viability at 0.001 µM turned out to be 87%.
